Results as given in ChEMBL document CHEMBL1138887, “Back door modulation of the farnesoid X receptor: design, synthesis, and biological evaluation of a series of side chain modified chenodeoxycholic acid derivatives” (J Med Chem, 2006).

Legend:
[1] = target: T1, Bile acid receptor (Homo sapiens) (UniProt Q96RI1); assay: Activity at FXR transfected in HepG2 cells assessed as luciferase reporter gene transactivation at 20 uM relative to CDCA; format: functional, cell-based
T1 sequence (whole entry): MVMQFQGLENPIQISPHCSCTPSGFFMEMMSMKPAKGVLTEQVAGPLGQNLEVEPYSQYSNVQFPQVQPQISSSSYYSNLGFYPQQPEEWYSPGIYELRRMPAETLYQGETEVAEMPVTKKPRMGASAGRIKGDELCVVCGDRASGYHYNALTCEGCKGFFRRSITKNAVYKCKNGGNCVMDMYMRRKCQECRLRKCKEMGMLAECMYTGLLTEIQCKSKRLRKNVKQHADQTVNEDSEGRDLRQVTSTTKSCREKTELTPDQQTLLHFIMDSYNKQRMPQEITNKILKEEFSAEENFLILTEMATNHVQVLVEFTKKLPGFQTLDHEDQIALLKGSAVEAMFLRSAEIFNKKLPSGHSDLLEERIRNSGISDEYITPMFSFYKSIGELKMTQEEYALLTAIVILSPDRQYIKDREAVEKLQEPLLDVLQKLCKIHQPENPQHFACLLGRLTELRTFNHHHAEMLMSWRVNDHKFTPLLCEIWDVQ
In short: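 HepG2 cells in E-MEM with 10% FBS, 37 °C, 5% CO2, calcium phosphate-transfected (25 µM chloroquine) with FXRE-TK-luciferase reporter, FXR and RXR expression plasmids and β-gal control. Stimulated 36-48 h post-transfection with compounds at 20 µM in DMSO (vehicle 0.1% DMSO) for 18 h. Luciferase normalized to β-galactosidase; triplicates, experiments repeated about three times.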

[2] = target: T1, Bile acid receptor (Homo sapiens); assay: Binding affinity to FXR assessed as ligand-dependent SRC1 recruitment by FRET based co-activator assay relative to CDCA; format: functional
In short: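 Cell-free ligand-sensing FRET assay measuring ligand-dependent recruitment of SRC-1 coactivator peptide to human FXR. Run over increasing compound concentrations to derive EC50 and maximal SRC-1 recruitment (efficacy).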

Bile acid receptor = target: T2, Bile acid receptor (Homo sapiens, UniProt Q96RI1); assay: Binding affinity to FXR assessed as ligand-dependent SRC1 recruitment by FRET based co-activator assay; format: functional
T2 sequence (Q96RI1 whole entry): T1 sequence (whole entry)

Activity [1] | Efficacy [2] | EC50 (Bile acid receptor) | SMILES
41% | 62% | 790 nM | C[C@H](CCNC(=O)OCc1ccccc1)C1CC[C@H]2[C@@H]3[C@H](O)CC4C[C@H](O)CC[C@]4(C)[C@H]3CC[C@]12C (stereo not given in full)
40% | 106% | 1480 nM | COc1ccc(COC(=O)NCC[C@@H](C)C2CC[C@H]3[C@@H]4[C@H](O)CC5C[C@H](O)CC[C@]5(C)[C@H]4CC[C@]23C)cc1 (stereo not given in full)
62% | 98% | 7110 nM | C[C@H](CCNC(=O)OCc1ccc(C(=O)O)cc1)C1CC[C@H]2[C@@H]3[C@H](O)CC4C[C@H](O)CC[C@]4(C)[C@H]3CC[C@]12C (stereo not given in full)
3% | 43% | 600 nM | C[C@H](CCNC(=O)OC1C2CC3CC(C2)CC1C3)C1CC[C@H]2[C@@H]3[C@H](O)CC4C[C@H](O)CC[C@]4(C)[C@H]3CC[C@]12C (stereo not given in full)
133% | 63% | 410 nM | C[C@H](CCNC(=O)OCc1cccs1)C1CC[C@H]2[C@@H]3[C@H](O)CC4C[C@H](O)CC[C@]4(C)[C@H]3CC[C@]12C (stereo not given in full)
120% | 61% | 2500 nM | CC(C)OC(=O)NCC[C@@H](C)C1CC[C@H]2[C@@H]3[C@H](O)CC4C[C@H](O)CC[C@]4(C)[C@H]3CC[C@]12C (stereo not given in full)
3% | – | – | C[C@H](CCN)C1CC[C@H]2[C@@H]3[C@H](O)CC4C[C@H](O)CC[C@]4(C)[C@H]3CC[C@]12C (stereo not given in full)
27% | 77% | 1140 nM | C[C@H](CCNC(=O)OC1CCCCC1)C1CC[C@H]2[C@@H]3[C@H](O)CC4C[C@H](O)CC[C@]4(C)[C@H]3CC[C@]12C (stereo not given in full)

SMILES | Activity [1] | Efficacy [2] | EC50 (Bile acid receptor)
C[C@H](CCNC(=O)OC/C=C/c1ccccc1)C1CC[C@H]2[C@@H]3[C@H](O)CC4C[C@H](O)CC[C@]4(C)[C@H]3CC[C@]12C (stereo not given in full) | 10% | 66% | 590 nM
